# Laboratory results reported in ChEMBL document CHEMBL4257558, “Synthesis of dihydronaphthalene analogues inspired by combretastatin A-4 and their biological evaluation as anticancer agents” (Medchemcomm, 2018).
# Active and inactive are the calls of the source. No cut-off for these calls is given here.
# Experiments:
# Bos taurus [1] = organism: Bos taurus; assay: Inhibition of [3H]colchicine binding to calf brain tubulin at 1 uM incubated for 10 mins by scintillation counting method relative to control
# Procedure, shortened: (§1)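 Tubulin at 1.0 μM with 5.0 μM [3H]colchicine, 5% (v/v) DMSO and test compound at 1.0 or 5.0 μM. Binding-stabilizing buffer: 1.0 M monosodium glutamate (pH 6.6), 0.5 mg mL–1 BSA, 0.1 M glucose-1-phosphate, 1.0 mM MgCl2, 1.0 mM GTP. Incubated 10 min at 37 °C, stopped with ice-cold water, trapped on DEAE-cellulose filters and scintillation-counted. Counts corrected for filter binding without tubulin; percent inhibition versus no-inhibitor samples.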
# SK-OV-3 = assay: Growth inhibition of human SKOV3 cells after 48 hrs by SRB assay; assay type: functional; settings: SK-OV-3, 48 h
# Procedure, shortened: (§2)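 Cells plated at 7000–8000 per well in DMEM with 5% FBS/1% gentamicin, grown 24 h at 37 °C, 5% CO2. Compounds from 10 mg/mL DMSO stock added as serial dilutions; doxorubicin and paclitaxel as positive controls.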
# NCI-H460 = assay: Growth inhibition of human NCI-H460 cells after 48 hrs by SRB assay; assay type: functional; settings: NCI-H460, 48 h; procedure, shortened: as §2
# Bos taurus [2] = organism: Bos taurus; assay: Inhibition of [3H]colchicine binding to calf brain tubulin at 5 uM incubated for 10 mins by scintillation counting method relative to control; procedure, shortened: as §1
# DU-145 = assay: Growth inhibition of human DU145 cells after 48 hrs by SRB assay; assay type: functional; settings: DU-145, 48 h; procedure, shortened: as §2
# [3] = Inhibition of bovine brain tubulin polymerization preincubated for 15 mins followed by GTP addition and measured for 20 mins by spectrophotometric method; set-up: species or system Bos taurus
# Procedure, shortened: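 Final mixture: 10 μM (1 mg/mL) bovine brain tubulin, 0.8 M monosodium glutamate pH 6.6, 4% DMSO, 0.4 mM GTP, varied compound concentrations. All components except GTP preincubated 15 min at 30 °C, chilled to 0 °C, GTP added, then jumped to 30 °C.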
# A549 = assay: Vascular disrupting activity in human A549 cells xenografted in T-cell deficient athymic homozygous nude rat assessed as reduction of blood flow at 15 mg/kg, ip after 2 hrs by color doppler ultrasound imaging method; assay type: functional, organism-based
# Procedure, shortened: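 Nude rat bearing subcutaneous leg A549 tumor (3 × 10^6 cells in serum-free medium with 50% Matrigel; tumor about 0.5 cm3). Under isoflurane, color-Doppler ultrasound performed before and 2 h after 15 mg/kg IP in 500 μl saline; tumor blood perfusion compared with baseline.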
# MDA-MB-231 [4] = assay: Vascular disrupting activity in luciferase expressing human MDA-MB-231 cells xenografted in BALB/c SCID mouse at 200 mg/kg, ip at 4 hrs by bioluminescence imaging method relative to control; assay type: functional
# Procedure, shortened: (§3)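 Orthotopic tumors from 1 × 10^6 MDA-MB-231-luc cells in PBS/50% Matrigel injected into left upper mammary fat pad of BALB/c SCID mice. Dynamic BLI over 30 min after luciferin injection at baseline, then 4 and 24 h after IP dosing in saline (200 mg/kg in the mouse shown), with fresh luciferin each time; signal reduction expressed versus baseline.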
# MDA-MB-231 [5] = assay: Vascular disrupting activity in luciferase expressing human MDA-MB-231 cells xenografted in BALB/c SCID mouse at 200 mg/kg, ip at 24 hrs by bioluminescence imaging method relative to control; assay type: functional; procedure, shortened: as §3
smiles,measurement,setting,value
COc1ccc2c(c1O)CCC=C2C(=O)c1cc(OC)c(OC)c(OC)c1,inhibition,Bos taurus [1],81%
same,GI50,SK-OV-3,6.22 nM
same,GI50,NCI-H460,21.6 nM
same,inhibition,Bos taurus [2],98%
same,GI50,DU-145,7.3 nM
same,IC50,[3],1200 nM
COc1cc(C2=CCCc3c2ccc(OC)c3OP(=O)(O)O)cc(OC)c1OC,GI50,SK-OV-3,1.9 nM
same,Activity,A549,Active
same,GI50,NCI-H460,3.73 nM
same,GI50,DU-145,3.27 nM
same,IC50,[3],> 20000 nM
COc1cc(C(=O)C2=CCCc3c2ccc(OC)c3OP(=O)([O-])[O-])cc(OC)c1OC.[Na+].[Na+],Activity,MDA-MB-231 [4],99%
same,GI50,SK-OV-3,12.9 nM
same,Activity,MDA-MB-231 [5],81%
same,GI50,NCI-H460,52.4 nM
same,GI50,DU-145,12.6 nM
same,IC50,[3],> 20000 nM
